These results are taken from ChEMBL document CHEMBL4043273, “Phenotypic Optimization of Urea-Thiophene Carboxamides To Yield Potent, Well Tolerated, and Orally Active Protective Agents against Aminoglycoside-Induced Hearing Loss” (J Med Chem, 2018).

Data set [1] is described as follows: Elimination half life in rat by LC-MS method. The format is ADME. Conditions: in vivo, read-out: beta t1/2 (converted).
Data set [2] in a line: Drug metabolism assessed as air oxidation. Format: physicochemical.
A short description of data set [3]: Permeability across MDCK cells expressing MDR1. Format: ADME, cell-based, Canis lupus familiaris. Conditions: dog, read-out: permeability.
A short description of data set [4]: Aqueous solubility of compound at pH 7.4. Conditions: aqueous medium, read-out: solubility. The format is physicochemical.
The next data set concerns the target Cytochrome P450 2C19 (Homo sapiens, UniProt P33261). Nature of the data set: Inhibition of CYP2C19 (unknown origin). The format is ADME.
The nature of data set [5]: Metabolic stability in microsomes (unknown origin). The format is ADME, Microsome.
The next data set addresses Cytochrome P450 2D6 (Homo sapiens, UniProt P10635). Nature of the data set: Inhibition of CYP2D6 (unknown origin). The format is ADME.
A further data set has as its system HepG2. Nature of the data set: Cytotoxicity against human HepG2 cells assessed as decrease in cell growth after 72 hrs by celltiter glo assay. The format is cell-based. Conditions: HepG2, 72 h. On the technique in general: In ATP-based viability assays light output follows the ATP content of the culture.
Data set [6] can be described thus: Ratio of IC50 for human ERG expressed in HEK293 cells to HC50 for protection against neomycin-induced hair cell death in AB zebra fish larvae.
Another data set addresses Cytochrome P450 3A4 (Homo sapiens, UniProt P08684). Nature of the data set: Inhibition of CYP3A4 (unknown origin). The format is ADME.
The nature of data set [7]: Protein binding in human plasma. The format is ADME, cell-free. To be noted: read-out: PPB.
The species named for data set [8] is Danio rerio. Nature of the data set: Protection against neomycin-induced hair cell death in AB zebra fish larvae assessed as increase in hair cell survival preincubated for 1 hr followed by neomycin challenge for 1 hr by DASPEI staining-based epifluorescence dissecting microscopic method. The format is functional.
For data set [9], the species on record is Danio rerio. Nature of the data set: Protection against neomycin-induced hair cell death in AB zebra fish larvae assessed as increase in hair cell survival at 2.8 uM preincubated for 1 hr followed by neomycin challenge for 1 hr by DASPEI staining-based epifluorescence dissecting microscopic method relative to control. Format: functional. In outline: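 AB larvae raised at 28.5°C in embryo medium and tested at 5-7 dpf, ten fish per basket. Pretreatment with compound for 1 h at 1.56–25 µM (halved further if the lowest dose protected), then compound plus 200 µM neomycin for 1 h. After rinsing, 0.05% DASPEI stain for 15 min and MS222 anaesthesia. Ten neuromasts per fish scored 0–2 under epifluorescence, normalised to untreated fish as % survival; HC50 linearly interpolated.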

Data set [10] in a line: Protein binding in rat plasma. Format: ADME, cell-free. To be noted: read-out: PPB.
The test system of data set [11] is Rattus norvegicus. In words: Acute toxicity in rat at 50 mg/kg, iv. The format is organism-based. Conditions: in vivo.
Data set [12] can be described thus: Protein binding in plasma. Conditions: read-out: PPB (converted).
A further data set addresses Cytochrome P450 2C9 (Homo sapiens, UniProt P11712). In words: Inhibition of CYP2C9 (unknown origin). The format is ADME.
Data set [13] concerns Rattus norvegicus. In words: Change in hearing threshold in Fischer 344 rat at 5 to 25 mg/kg/day administered via oral gavage for 12 days. Format: ADME, organism-based. To be noted: in vivo, 288 h. In outline:
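Fischer 344 rats given compound alone by oral gavage at 5 or 25 mg/kg/day for 12 days (n=3 per dose), vehicle PEG300:DMA:EtOH:H2O. ABR thresholds measured before dosing and after a 2-week recovery, under isoflurane anaesthesia in a sound-attenuating chamber.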

Data set [14] is described as follows: Oral bioavailability in rat at 25 mg/kg. Format: ADME, organism-based. To be noted: in vivo.
The test system of data set [15] is Pseudomonas aeruginosa. Nature of the data set: Effect on neomycin MIC for Pseudomonas aeruginosa 6160. The format is functional.
Data set [16] relates to Pseudomonas aeruginosa. Nature of the data set: Effect on amikacin MIC for Pseudomonas aeruginosa 6325. Format: functional.
For data set [17], the system named is Pseudomonas aeruginosa. In words: Effect on kanamycin MIC for Pseudomonas aeruginosa 6325. The format is functional.
Data set [18] deals with Pseudomonas aeruginosa. Nature of the data set: Effect on amikacin MIC for Pseudomonas aeruginosa 6471. Format: functional.
Data set [19] deals with Pseudomonas aeruginosa. Nature of the data set: Effect on amikacin MIC for Pseudomonas aeruginosa 6160. Format: functional.
The test system of data set [20] is Pseudomonas aeruginosa. Nature of the data set: Effect on kanamycin MIC for Pseudomonas aeruginosa 103 ATCC 27853. Format: functional.
The test system of data set [21] is Pseudomonas aeruginosa. Nature of the data set: Effect on amikacin MIC for aminoglycoside-resistant Pseudomonas aeruginosa 6322. The format is functional.
For data set [22], the system named is Escherichia coli. Nature of the data set: Effect on neomycin MBC for Escherichia coli ATCC 25922. The format is functional.
Data set [23] deals with Pseudomonas aeruginosa. Nature of the data set: Effect on neomycin MIC for Pseudomonas aeruginosa 103 ATCC 27853. The format is functional.
Data set [24] relates to Rattus norvegicus. In words: Protection against amikacin-induced hair cell death in Fischer 344 rat corti at 5 mg/kg/day administered via oral gavage for 12 days followed by recovery without treatment for additional 14 days by immunohistochemical method. The format is functional, organism-based. In outline:
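Rats given amikacin 320 mg/kg/day s.c. plus compound 5 mg/kg p.o. daily for 12 days; saline s.c. controls. Cochleae fixed in 4% paraformaldehyde and dissected. Organ of Corti immunostained for myosin 7A (hair cells), Sox2 (supporting-cell nuclei) and neurofilament (neuronal processes). Basal turn imaged by confocal microscopy.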

In data set [25] the test system is Pseudomonas aeruginosa. Nature of the data set: Effect on tobramycin MIC for Pseudomonas aeruginosa 6325. Format: functional.
The subject of data set [26] is Mycobacterium tuberculosis. Nature of the data set: Effect on kanamycin-induced antibacterial activity against Mycobacterium tuberculosis in mouse pulmonary tuberculosis model. The format is functional.
Data set [27] relates to Pseudomonas aeruginosa. In words: Effect on amikacin MIC for Pseudomonas aeruginosa 103 ATCC 27853. The format is functional.
Data set [28] concerns Pseudomonas aeruginosa. Nature of the data set: Effect on tobramycin MIC for aminoglycoside-resistant Pseudomonas aeruginosa 6322. The format is functional.
Data set [29] deals with Rattus norvegicus. In words: Protection against amikacin-induced hearing loss at 2 to 32 kHz in Fischer 344 rat at 5 mg/kg/day administered via oral gavage for 12 days followed by recovery without treatment for additional 14 days by auditory brain stem response assay. The format is functional, organism-based. In outline: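 Male Fischer 344 rats had ABR thresholds measured 1–2 weeks before treatment and 2 weeks after it, under isoflurane, on a heating pad near 37°C, in a sound-attenuating chamber. Amikacin 320 mg/kg/day s.c. for 12 days, with compound 5 mg/kg/day by oral gavage in PEG300:DMA:EtOH:H2O. Groups: amikacin alone or amikacin plus compound.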

In data set [30] the test system is Mycobacterium tuberculosis. Nature of the data set: Effect on amikacin-induced antibacterial activity against Mycobacterium tuberculosis in mouse pulmonary tuberculosis model. The format is functional.
For data set [31], the system named is Pseudomonas aeruginosa. Nature of the data set: Effect on neomycin MIC for Pseudomonas aeruginosa 6471. The format is functional.
Data set [32] has as its system Pseudomonas aeruginosa. Nature of the data set: Effect on tobramycin MIC for Pseudomonas aeruginosa 103 ATCC 27853. Format: functional.
Data set [33] has as its system Pseudomonas aeruginosa. In words: Effect on tobramycin MIC for Pseudomonas aeruginosa 6160. The format is functional.
Data set [34] deals with Pseudomonas aeruginosa. In words: Effect on tobramycin MIC for Pseudomonas aeruginosa 6471. The format is functional.
Data set [35] has as its system Pseudomonas aeruginosa. Nature of the data set: Effect on kanamycin MIC for Pseudomonas aeruginosa 6160. The format is functional.
In data set [36] the test system is Escherichia coli. In words: Effect on neomycin MIC for Escherichia coli ATCC 25922. The format is functional.
Data set [37] deals with Pseudomonas aeruginosa. In words: Effect on kanamycin MIC for aminoglycoside-resistant Pseudomonas aeruginosa 6322. Format: functional.
In data set [38] the test system is Pseudomonas aeruginosa. Nature of the data set: Effect on kanamycin MIC for Pseudomonas aeruginosa 6471. The format is functional.
Data set [39] deals with Mycobacterium tuberculosis. Nature of the data set: Effect on moxifloxacin-induced antibacterial activity against Mycobacterium tuberculosis in mouse pulmonary tuberculosis model. The format is functional.
The test system of data set [40] is Pseudomonas aeruginosa. Nature of the data set: Effect on neomycin MIC for Pseudomonas aeruginosa 6325. The format is functional.
Data set [41] relates to Mycobacterium tuberculosis. Nature of the data set: Effect on amikacin MIC for Mycobacterium tuberculosis H37Rv at 1 to 10 uM. The format is functional.
Data set [42] has as its system Pseudomonas aeruginosa. Nature of the data set: Effect on neomycin MIC for aminoglycoside-resistant Pseudomonas aeruginosa 6322. Format: functional.

Structures are written as SMILES. Active and inactive are the calls of the source.

Cytochrome P450 2C9, sequence (P11712 whole entry): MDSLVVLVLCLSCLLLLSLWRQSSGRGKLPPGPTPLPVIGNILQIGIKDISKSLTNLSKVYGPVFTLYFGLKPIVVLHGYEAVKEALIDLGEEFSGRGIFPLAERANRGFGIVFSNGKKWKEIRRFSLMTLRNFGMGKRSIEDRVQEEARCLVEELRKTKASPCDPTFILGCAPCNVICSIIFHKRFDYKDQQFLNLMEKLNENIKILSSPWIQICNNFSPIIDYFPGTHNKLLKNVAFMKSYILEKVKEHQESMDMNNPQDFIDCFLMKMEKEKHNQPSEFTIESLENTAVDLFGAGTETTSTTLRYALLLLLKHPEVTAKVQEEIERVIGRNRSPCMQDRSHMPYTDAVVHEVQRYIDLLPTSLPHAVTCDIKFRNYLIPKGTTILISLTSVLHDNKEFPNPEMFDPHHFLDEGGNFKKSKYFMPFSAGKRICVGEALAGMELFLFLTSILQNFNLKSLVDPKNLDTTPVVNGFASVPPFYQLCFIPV
Cytochrome P450 2C19, sequence (P33261 whole entry): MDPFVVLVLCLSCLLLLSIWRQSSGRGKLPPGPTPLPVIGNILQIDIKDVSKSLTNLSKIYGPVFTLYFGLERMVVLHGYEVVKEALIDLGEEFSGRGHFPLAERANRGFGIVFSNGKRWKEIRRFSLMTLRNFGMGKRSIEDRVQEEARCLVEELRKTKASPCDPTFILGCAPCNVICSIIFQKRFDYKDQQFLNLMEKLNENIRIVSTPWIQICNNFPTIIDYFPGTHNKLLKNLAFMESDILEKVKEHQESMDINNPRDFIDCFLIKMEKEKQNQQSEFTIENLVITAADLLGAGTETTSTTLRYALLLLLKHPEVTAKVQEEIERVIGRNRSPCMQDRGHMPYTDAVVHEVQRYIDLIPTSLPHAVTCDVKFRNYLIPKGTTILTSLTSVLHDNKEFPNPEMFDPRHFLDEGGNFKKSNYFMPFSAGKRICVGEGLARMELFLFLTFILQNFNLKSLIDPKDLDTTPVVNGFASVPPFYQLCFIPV
Cytochrome P450 3A4, sequence (P08684 whole entry): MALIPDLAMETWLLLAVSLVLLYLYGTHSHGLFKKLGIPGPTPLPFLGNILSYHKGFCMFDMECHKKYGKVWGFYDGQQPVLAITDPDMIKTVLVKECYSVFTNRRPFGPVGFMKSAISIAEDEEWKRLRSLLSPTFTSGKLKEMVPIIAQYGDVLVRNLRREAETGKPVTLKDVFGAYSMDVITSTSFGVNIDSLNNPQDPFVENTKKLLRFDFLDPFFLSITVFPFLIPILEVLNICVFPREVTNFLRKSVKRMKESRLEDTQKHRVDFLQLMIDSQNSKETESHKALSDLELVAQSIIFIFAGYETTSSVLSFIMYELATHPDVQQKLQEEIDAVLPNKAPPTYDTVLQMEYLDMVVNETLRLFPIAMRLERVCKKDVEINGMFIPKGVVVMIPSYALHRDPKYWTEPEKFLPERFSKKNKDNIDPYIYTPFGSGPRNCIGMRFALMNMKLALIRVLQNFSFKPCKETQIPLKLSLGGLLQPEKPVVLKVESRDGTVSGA
Cytochrome P450 2D6, sequence (P10635 whole entry): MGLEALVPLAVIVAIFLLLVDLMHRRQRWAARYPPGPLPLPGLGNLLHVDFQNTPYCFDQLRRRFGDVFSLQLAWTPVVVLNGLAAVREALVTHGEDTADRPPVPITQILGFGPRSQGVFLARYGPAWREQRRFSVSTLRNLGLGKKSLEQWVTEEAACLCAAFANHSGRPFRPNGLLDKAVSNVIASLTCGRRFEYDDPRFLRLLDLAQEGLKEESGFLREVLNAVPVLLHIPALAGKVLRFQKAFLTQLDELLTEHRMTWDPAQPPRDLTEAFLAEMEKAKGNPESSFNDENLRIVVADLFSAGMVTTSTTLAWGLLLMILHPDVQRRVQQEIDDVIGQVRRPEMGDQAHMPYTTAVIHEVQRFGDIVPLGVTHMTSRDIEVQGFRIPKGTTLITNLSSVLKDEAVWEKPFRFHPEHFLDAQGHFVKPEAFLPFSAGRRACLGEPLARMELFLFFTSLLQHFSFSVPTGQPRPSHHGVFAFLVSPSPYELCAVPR

On to `CN1[C@@H]2CC[C@H]1c1c(sc(NC(=O)Nc3ccc(Cl)cc3)c1C(N)=O)C2.Cl`, for which the half-life in [1] is 7.8 h. Also, the Drug metabolism entry in data set [2] is “Metabolite_Notdetected”. Moreover, in data set [3], the Papp is 5.2 ×10⁻⁶ cm/s. Further, the solubility in [4] is 86 µM. In addition, the IC50 was 58 µM at Cytochrome P450 2C19; more than 100 µM against Cytochrome P450 2D6; more than 300 µM in the data set with HepG2; 46 µM against Cytochrome P450 3A4; 60 µM against Cytochrome P450 2C9. The Stability entry in data set [5] is reported as “Stable”. Moreover, the Ratio in data set [6] came to 47. Further, the fraction unbound was 0.093 to 0.11 in [7], 0.099 to 0.14 in [10] and 0.1 in [12]. Also, the concentration for a half-maximal effect (EC50) in the data set listed under Danio rerio [8] is 0.12 µM. In addition, the “%max” value in the data set filed under Danio rerio [9] was determined as 98%. In addition, the Activity entry in the data set with Rattus norvegicus [11] and with Rattus norvegicus [13] was “Non-Toxic” in each case. The compound further came in with a bioavailability in [14] of more than 50%.
On to `CN1[C@@H]2CC[C@H]1c1c(sc(NC(=O)Nc3ccc(Cl)cc3)c1C(N)=O)C2`, for which the outcome in the data set with Pseudomonas aeruginosa [15], in the data set on Pseudomonas aeruginosa [16], in the data set on Pseudomonas aeruginosa [17], in the data set with Pseudomonas aeruginosa [18], with Pseudomonas aeruginosa [19] and with Pseudomonas aeruginosa [20] was inactive. The result (in the data set on Pseudomonas aeruginosa [21]; in the data set on Escherichia coli [22]; with Pseudomonas aeruginosa [23]; in the data set with Pseudomonas aeruginosa [25]; in data set [26]; in the data set with Pseudomonas aeruginosa [27]) was inactive. Besides, the outcome (with Pseudomonas aeruginosa [28]; in data set [30]; in the data set on Pseudomonas aeruginosa [31]; in the data set with Pseudomonas aeruginosa [32]; with Pseudomonas aeruginosa [33]; in the data set on Pseudomonas aeruginosa [34]) was inactive. The outcome (with Pseudomonas aeruginosa [35]; with Escherichia coli [36]; with Pseudomonas aeruginosa [37]; in the data set on Pseudomonas aeruginosa [38]; in data set [39]; in the data set with Pseudomonas aeruginosa [40]) was inactive. Moreover, the result (in data set [41]; in the data set with Pseudomonas aeruginosa [42]) was inactive. Besides, the outcome in the data set with Rattus norvegicus [24] and in the data set on Rattus norvegicus [29] was Active.

One may read the solubility as the concentration that dissolves in the medium under given conditions. A word on the IC50: it is the concentration at which inhibition is half-maximal. In general, EC50 refers to the midpoint of the concentration-response curve. Broadly, the bioavailability is the share of a dose that reaches the circulation, judged against a reference dose that is usually intravenous. Low readings indicate little systemic uptake, high ones much systemic uptake.
